# Measurements collected from several papers.
# Compare with care: the assays were run in different laboratories.
# Target: Serine/threonine-protein kinase Nek10 (NEK10, Homo sapiens, UniProt Q6ZWH5)
# Sequence (Q6ZWH5 1-1172, as in one of the studies): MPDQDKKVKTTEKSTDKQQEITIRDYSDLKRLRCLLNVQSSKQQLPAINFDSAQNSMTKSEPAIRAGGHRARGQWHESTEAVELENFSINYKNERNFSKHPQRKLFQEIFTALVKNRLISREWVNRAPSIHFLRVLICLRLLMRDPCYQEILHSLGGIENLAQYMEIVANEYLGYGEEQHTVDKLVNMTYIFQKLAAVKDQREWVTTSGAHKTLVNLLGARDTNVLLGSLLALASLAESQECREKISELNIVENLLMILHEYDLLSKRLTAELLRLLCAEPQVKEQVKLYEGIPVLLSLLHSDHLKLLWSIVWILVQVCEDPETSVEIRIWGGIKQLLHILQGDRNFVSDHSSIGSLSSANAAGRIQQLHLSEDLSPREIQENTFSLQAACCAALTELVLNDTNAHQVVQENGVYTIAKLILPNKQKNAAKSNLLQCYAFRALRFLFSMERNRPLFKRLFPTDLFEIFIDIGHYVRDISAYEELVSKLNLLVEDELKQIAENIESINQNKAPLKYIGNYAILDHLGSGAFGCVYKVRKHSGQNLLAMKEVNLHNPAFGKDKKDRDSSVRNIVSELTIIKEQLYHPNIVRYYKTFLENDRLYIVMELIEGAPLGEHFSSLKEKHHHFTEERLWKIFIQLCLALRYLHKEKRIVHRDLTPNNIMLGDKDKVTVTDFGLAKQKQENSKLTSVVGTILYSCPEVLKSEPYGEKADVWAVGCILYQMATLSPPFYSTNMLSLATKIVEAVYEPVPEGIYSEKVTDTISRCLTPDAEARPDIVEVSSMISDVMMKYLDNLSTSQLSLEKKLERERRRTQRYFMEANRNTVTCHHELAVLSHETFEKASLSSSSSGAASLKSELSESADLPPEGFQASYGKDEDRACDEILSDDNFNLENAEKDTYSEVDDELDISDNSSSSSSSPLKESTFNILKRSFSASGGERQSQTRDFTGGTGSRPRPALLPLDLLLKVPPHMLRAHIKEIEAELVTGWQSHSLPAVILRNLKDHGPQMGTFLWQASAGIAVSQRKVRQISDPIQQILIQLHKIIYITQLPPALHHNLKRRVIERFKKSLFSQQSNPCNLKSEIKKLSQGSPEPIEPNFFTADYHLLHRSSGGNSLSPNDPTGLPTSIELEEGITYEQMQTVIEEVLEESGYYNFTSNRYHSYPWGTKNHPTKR
Structure (SMILES),read-out,technique,concentration,remaining binding
CNC(=O)c1ccc(Nc2ncc(C(F)(F)F)c(NCc3nccnc3N(C)S(C)(=O)=O)n2)cc1,cell-free assay,competition with immobilised ligand,0.1 µM,100%
O=C(c1ccc(Nc2nccc(-c3cc4ccccc4s3)n2)cc1)N1CCC(N2CCCC2)CC1,binding,competition with immobilised ligand,1 µM,43%
CCOCCn1cc(C(=O)Nc2ccc(-n3nc(-c4cccnc4)cc3C(F)(F)F)cn2)ccc1=O,cell-free assay,competition with immobilised ligand,1 µM,94%
CN(c1nccc(-c2cnn3ncccc23)n1)C1CC1,binding,,1 µM,100%
O=C(Nc1c[nH]nc1C(=O)NC1CCNCC1)c1cc(F)cc(F)c1,binding,competition with immobilised ligand,1 µM,100%
CC1CCCN1c1nccc(-c2cnn3ncccc23)n1 (centres unmarked),binding,,1 µM,100%
C=CC(=O)N1CCC(C(=O)NCC(=O)N2CCN(c3nc(-c4cnc(N)nc4C(F)F)nc(N4CCOCC4)n3)CC2)CC1,binding,competition with immobilised ligand,1 µM,76%
COc1cc(-c2cn(C3CCc4ccccc4N(CC(F)(F)F)C3=O)nn2)ccc1-n1ccc(C)n1 (centres unmarked),cell-free assay,competition with immobilised ligand,1 µM,81%
O=C(c1ccc(Nc2ncc(Cl)c(-c3ccc(Cl)s3)n2)cc1)N1CCC(N2CCCC2)CC1,binding,competition with immobilised ligand,1 µM,30%
C[C@@H](c1cccc(C#N)c1)n1cc(Cl)cc(C(N)=O)c1=N,cell-free assay,competition with immobilised ligand,1 µM,91%
c1cncc(-c2cccc(Nc3nccc(NC4CCCCC4)n3)c2)c1,binding,competition with immobilised ligand,10 µM,1.6%
COc1cnc(Nc2cccc(S(N)(=O)=O)c2)nc1N1CCN(c2ccccc2)C(=O)C1,binding,competition with immobilised ligand,1 µM,90%
CN(C)c1nccc(-c2cnc3ncccn23)n1,binding,,1 µM,59%
Nc1c(C(=O)NCc2ccc(C(=O)NCCCC3CCCCC3)cc2)cnn1-c1ccccc1,cell-free assay,competition with immobilised ligand,0.1 µM,100%
N[C@@H]1CCN(c2nccc(-c3cnn4ncccc34)n2)C1,binding,,1 µM,100%
O=C(c1ccc(Nc2ncc(Cl)c(-c3cc4ccccc4s3)n2)cc1)N1CCC(N2CCCC2)CC1,binding,competition with immobilised ligand,1 µM,74%
Nc1ncc2c(n1)-c1c([nH]c3ccc(C#CC4CC4)cc13)CCCC2,binding,competition with immobilised ligand,1 µM,79%
